# In ChEMBL document CHEMBL1155930, “Novel dimeric aryldiketo containing inhibitors of HIV-1 integrase: effects of the phenyl substituent and the linker orientation” (Bioorg Med Chem, 2008):
# Legend:
# [1] = target: T1, Human immunodeficiency virus type 1 integrase (Human immunodeficiency virus 1, UniProt Q7ZJM1); assay: Inhibition of wild-type HIV1 integrase strand transfer activity using [32P]-labeled linear oligonucleotide substrate by polyacrylamide gel electrophoresis
# Summary of the method: (§1)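 Wild-type IN (final 200 nM) preincubated with inhibitor for 30 min at 30 °C in buffer containing 50 mM NaCl, 1 mM HEPES pH 7.5, 50 μM EDTA, 50 μM DTT, 10% glycerol, 7.5 mM MnCl2, 0.1 mg/mL BSA, 10 mM 2-mercaptoethanol, 10% DMSO, 25 mM MOPS pH 7.2. Then 20 nM 5'-32P-labeled annealed 21-mer duplex added, 1 h more. Quenched with formamide loading dye. IC50 from log concentration vs percent inhibition.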
# [2] = target: T1, Human immunodeficiency virus type 1 integrase; assay: Inhibition of wild-type HIV1 integrase 3'-processing activity using [32P]-labeled linear oligonucleotide substrate by polyacrylamide gel electrophoresis; summary of the method: as §1
# T1 sequence (Q7ZJM1 whole entry): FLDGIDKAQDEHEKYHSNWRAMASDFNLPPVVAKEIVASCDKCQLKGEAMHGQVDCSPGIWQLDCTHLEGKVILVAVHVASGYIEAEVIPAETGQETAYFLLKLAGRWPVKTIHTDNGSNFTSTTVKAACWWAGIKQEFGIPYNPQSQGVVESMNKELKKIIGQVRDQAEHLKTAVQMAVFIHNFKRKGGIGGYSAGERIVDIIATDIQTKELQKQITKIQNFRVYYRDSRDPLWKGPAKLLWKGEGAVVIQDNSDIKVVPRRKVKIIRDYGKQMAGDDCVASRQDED
Compound,IC50 [1] [µM],IC50 [2] [µM]
O=C(CC(=O)c1cccc(OCc2ccccc2)c1)C(=O)N1CCN(C(=O)C(=O)CC(=O)c2cccc(OCc3ccccc3)c2)CC1,1.8,56
Cc1cc(C(=O)/C=C(\O)C(=O)O)ccc1Cl,4.7,94
O=C(O)/C(O)=C/C(=O)c1ccccc1Cl,17,> 100
O=C(O)/C(O)=C/C(=O)c1ccccc1F,58,> 100
COC(=O)/C(O)=C/C(=O)c1ccc(OC)c(OCc2ccccc2)c1,16,> 100
O=C(CC(=O)c1cccc(OCc2ccccc2)c1)C(=O)OC1CCN(C(=O)C(=O)CC(=O)c2cccc(OCc3ccccc3)c2)CC1,3,91
O=C(CC(=O)c1cccc(OCc2ccccc2)c1)C(=O)NC1CCC(NC(=O)C(=O)CC(=O)c2cccc(OCc3ccccc3)c2)CC1 (stereo not drawn),7,> 100
O=C(CC(=O)c1cccc(OCc2ccccc2)c1)C(=O)NC1CCN(C(=O)C(=O)CC(=O)c2cccc(OCc3ccccc3)c2)CC1,< 0.4,23
O=C(CC(=O)c1ccc(C(F)(F)F)cc1)C(=O)N1CCN(C(=O)C(=O)CC(=O)c2ccc(C(F)(F)F)cc2)CC1,25,> 100
O=C(O)/C(O)=C/C(=O)c1ccc(C(F)(F)F)cc1,33,> 100
COc1ccc(C(=O)/C=C(\O)C(=O)O)cc1OCc1ccccc1,< 0.4,55
COC(=O)/C(O)=C/C(=O)c1ccccc1F,> 100,> 100
O=C(CC(=O)c1ccccc1F)C(=O)NC1CCC(NC(=O)C(=O)CC(=O)c2ccccc2F)CC1 (stereo not drawn),55,> 100
O=C(CC(=O)c1ccccc1Cl)C(=O)N1CCN(C(=O)C(=O)CC(=O)c2ccccc2Cl)CC1,> 100,> 100
O=C(CC(=O)c1ccc(F)cc1)C(=O)NC1CCN(C(=O)C(=O)CC(=O)c2ccc(F)cc2)CC1,88,> 100
O=C(CC(=O)c1ccc(F)cc1)C(=O)N1CCN(C(=O)C(=O)CC(=O)c2ccc(F)cc2)CC1,29,> 100
COC(=O)/C(O)=C/C(=O)c1cccc(NC(=O)OCc2ccccc2)c1,7,99

Compound,IC50 [1] [µM],IC50 [2] [µM]
COC(=O)/C(O)=C/C(=O)c1cccc(Cc2ccccc2F)c1,0.6,26
COC(=O)/C(O)=C/C(=O)c1cccc(N(Cc2ccccc2)Cc2ccccc2)c1,> 100,> 100
O=C(O)/C(O)=C/C(=O)c1ccccc1,24.2,> 100
COc1cccc(C(=O)CC(=O)C(=O)NC2CCC(NC(=O)C(=O)CC(=O)c3cccc(OC)c3)CC2)c1 (stereo not drawn),26,> 100
COc1cccc(C(=O)CC(=O)C(=O)N2CCN(C(=O)C(=O)CC(=O)c3cccc(OC)c3)CC2)c1,26,> 100
O=C(O)/C(O)=C/C(=O)c1ccc([N+](=O)[O-])cc1,45,> 100
COC(=O)/C(O)=C/C(=O)c1ccc(F)cc1,> 100,> 100
O=C(CC(=O)c1ccc(F)cc1)C(=O)NC1CCC(NC(=O)C(=O)CC(=O)c2ccc(F)cc2)CC1 (stereo not drawn),35.5,> 100
O=C(CC(=O)c1ccccc1Cl)C(=O)NC1CCN(C(=O)C(=O)CC(=O)c2ccccc2Cl)CC1,31,99
COC(=O)/C(O)=C/C(=O)c1cccc(OCc2ccccc2)c1,14,> 100
O=C(O)/C(O)=C/C(=O)c1cccc(OCc2ccccc2)c1,< 0.4,19
COc1cccc(C(=O)/C=C(\O)C(=O)O)c1,27,> 100
O=C(CC(=O)c1ccc(C(F)(F)F)cc1)C(=O)NC1CCC(NC(=O)C(=O)CC(=O)c2ccc(C(F)(F)F)cc2)CC1 (stereo not drawn),41,> 100
CCCCCC12CCC(C(=O)Nc3cccc(C(=O)CC(=O)C(=O)O)c3)(CC1)CC2,14,> 100
COc1cccc(C(=O)CC(=O)C(=O)NC2CCN(C(=O)C(=O)CC(=O)c3cccc(OC)c3)CC2)c1,53,> 100
CC(C)(C)OC(=O)N1CCC(NC(=O)/C(O)=C/C(=O)c2ccc(F)cc2)CC1,100,> 100
O=C(CC(=O)c1ccccc1Cl)C(=O)NC1CCC(NC(=O)C(=O)CC(=O)c2ccccc2Cl)CC1 (stereo not drawn),30,92
